Paper PMC5701662 (Bioorganic & medicinal chemistry letters, 2017)
“Also recorded” adds a separate entry of the source.

Experiments:
SMN2 expression [1] = test: SMN2-luciferase reporter assay; type: cell-based; settings: for activity in the luciferase reporter assay (in words): SAR statements in the text
Procedure, shortened: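 Reporter cells carrying the SMN2-luciferase construct were exposed to test compound at 0.1–50 μM, with DMSO (0.1%) controls. Luciferase signal gave dose-response curves, from which EC50 and percent maximum increase in SMN2 expression were taken. Values are mean ± S.E.M.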

aqueous solubility = type: physicochemical
[2] = stability in mouse microsomes; type: in vitro ADME
[3] = tested on: SMN1-luciferase construct; test: SMN1-luciferase construct expression; type: cell-based
[4] = tested on: SMN-luciferase reporter transcripts; test: qRT-PCR analysis of SMN-luciferase reporter transcripts; type: cell-based; settings: 24 hours required for full activation
SMNΔ7 mice = test: preliminary efficacy study in SMNΔ7 mice; type: in vivo, mouse; settings: 20 mg/kg i.p. once daily from PND 2, compared to vehicle
SMN2 expression [5] = settings: hit compounds from high-throughput screening; cited from earlier work

Structure (SMILES) | activity in the luciferase reporter assay (in words) (SMN2 expression [1]) | EC50 (SMN2 expression [1]) [µM] | also measured
COc1ccc2c(c1OC)C(c1cc(Br)ccc1F)CC(=O)N2 (centres unmarked) [5a] | complete loss of activity | – | –
COc1cc2c(c(OC)c1)C(c1cc(Br)ccc1F)CC(=O)N2 (centres unmarked) [5b] | complete loss of activity | – | –
COc1cc2c(c(OC)c1OC)C(c1ccccc1F)CC(=O)N2 (centres unmarked) [5c] | complete loss in activity | > 50 | –
COc1cc2c(c(OC)c1OC)C(c1cccc(Br)c1)CC(=O)N2 (centres unmarked) [5d] | complete loss in activity | > 50 | –
COc1cc2c(c(OC)c1OC)C(c1cc(F)ccc1F)CC(=O)N2 (centres unmarked) [5f] | not active | > 50 | –
COc1cc2c(c(OC)c1OC)C(c1cc(C#N)ccc1F)CC(=O)N2 (centres unmarked) [5g] | not active | > 50 | –
COc1cc2c(c(OC)c1OC)C(c1cc([N+](=O)[O-])ccc1F)CC(=O)N2 (centres unmarked) [5h] | not active | > 50 | –
COc1cc2c(c(OC)c1OC)C(c1cc(C(N)=O)ccc1F)CC(=O)N2 (centres unmarked) [5i] | not active | > 50 | –
COc1cc2c(c(OC)c1OC)C(c1cccc(Cl)c1Cl)CC(=O)N2 (centres unmarked) [5j] | inactive | > 50 | –
COc1cc2c(c(OC)c1OC)C(c1ccc(Cl)cc1Cl)CC(=O)N2 (centres unmarked) [5k] | inactive | > 50 | –
COc1cc2c(c(OC)c1OC)C(c1ccc(F)c(F)c1)CC(=O)N2 (centres unmarked) [5l] | inactive | > 50 | –
COc1cc2c(c(OC)c1OC)C(c1ccc(Cl)c(Cl)c1)CC(=O)N2 (centres unmarked) [5m] | inactive | > 50 | –
COc1cc2c(c(OC)c1OC)C(c1cc(Br)ccc1F)CC(=O)N2C (centres unmarked) [6a] | inactive | – | –
COc1cc2c(c(OC)c1OC)C(c1cc(Br)ccc1F)C(C)C(=O)N2 (centres unmarked) [6b] | inactive | – | –
COc1cc2c(c(OC)c1OC)C(c1cc(Cl)ccc1F)NC(=O)N2 (centres unmarked) [9a] | improved potency and efficacy; also recorded: very promising activity | – | SMN-luciferase protein expression from the SMN2-luciferase construct (SMN2 expression [1]; secondary characterisation): increased SMN-luciferase protein expression; aqueous solubility (in words) (aqueous solubility): improved aqueous solubility; stability in mouse microsomes (in words) [2]: promising stability; SMN-luciferase protein expression from the SMN1-luciferase construct [3]: increased SMN-luciferase protein expression; amount of exon 7 included transcripts [4]: corresponding increase; amount of total SMN-luciferase reporter transcripts [4]: increased; ability to right themselves (SMNΔ7 mice): increase in the ability to right themselves
COc1cc2c(c(OC)c1OC)C(c1ccccc1F)N(C)C(=O)N2 (centres unmarked) [9b] | less active; also recorded: partial, but not a complete, loss in activity | 10 | Emax (SMN2 expression [1]; read-out: percent maximum increase in SMN2 expression): 100%
CCCN1C(=O)Nc2cc(OC)c(OC)c(OC)c2C1c1cccc(Cl)c1 (centres unmarked) [9c] | inactive; also recorded: partial, but not a complete, loss in activity | – | –
COc1cc2c(c(OC)c1OC)C(c1cccc(F)c1)NC(=O)N2 (centres unmarked) [9d] | retained some activity | – | –
COc1cc2c(c(OC)c1OC)C(c1ccc(F)cc1)NC(=O)N2 (centres unmarked) [9e] | retained some activity | – | –

Structure (SMILES) | activity in the luciferase reporter assay (in words) (SMN2 expression [1]) | EC50 (SMN2 expression [1]) [µM] | also measured
COc1cc2c(c(OC)c1OC)C(c1ccccc1Cl)NC(=O)N2 (centres unmarked) [9f] | – | > 50 | –
COc1cc2c(c(OC)c1OC)C(c1ccc(Cl)cc1)NC(=O)N2 (centres unmarked) [9g] | retained some activity | – | –
COc1ccccc1C1NC(=O)Nc2cc(OC)c(OC)c(OC)c21 (centres unmarked) [9h] | – | > 50 | –
COc1ccc(C2NC(=O)Nc3cc(OC)c(OC)c(OC)c32)cc1 (centres unmarked) [9j] | – | > 50 | –
COc1cc2c(c(OC)c1OC)C(c1cc(-c3ccccc3)ccc1F)NC(=O)N2 (centres unmarked) [9l] | inactive | > 50 | –
COc1cc2c(c(OC)c1OC)C(c1cc(C#N)ccc1F)NC(=O)N2 (centres unmarked) [9m] | inactive | > 50 | –
COc1cc2c(c(OC)c1OC)C(c1cc(F)ccc1F)NC(=O)N2 (centres unmarked) [9n] | less active | – | –
COc1ccc(F)c(C2NC(=O)Nc3cc(OC)c(OC)c(OC)c32)c1 (centres unmarked) [9o] | inactive | > 50 | –
COc1cc2c(c(OC)c1OC)C(c1ccc(Cl)cc1F)NC(=O)N2 (centres unmarked) [9p] | tolerated | – | –
COc1cc(Cl)ccc1C1NC(=O)Nc2cc(OC)c(OC)c(OC)c21 (centres unmarked) [9q] | activity was restored | – | –
COc1ccc(Cl)cc1C1NC(=O)Nc2cc(OC)c(OC)c(OC)c21 (centres unmarked) [9r] | activity was restored | – | –
CC(C)c1cc(C(=O)Nc2ccc(F)c(Cl)c2)no1 [compound 1] | – | – | increase in expression of SMN2 (SMN2 expression [5]): 2 fold
COc1cc2c(c(OC)c1OC)C(c1cc(Br)ccc1F)CC(=O)N2 (centres unmarked) [compound 2] | – | – | increase in expression of SMN2 (SMN2 expression [5]): 2 fold
COc1cc2[nH]c(=O)nc(-c3cc(Cl)ccc3F)c2c(OC)c1OC [compound 13] | inactive | – | –
COc1cc2c(c(OC)c1OC)C(c1cc(Cl)ccc1F)=NCC(=O)N2 [compound 14] | retained potency similar to the lead 2, although its efficacy was reduced | – | –
COc1cc2c(c(OC)c1OC)C(c1cc(Cl)ccc1F)OC(=O)N2 (centres unmarked) [compound 16] | encouraging activity | – | –
COc1cc2c(c(OC)c1OC)C(c1cc(Cl)ccc1F)OCC(=O)N2 (centres unmarked) [compound 19] | improved potency and efficacy | – | aqueous solubility (in words) (aqueous solubility): improved aqueous solubility; stability in mouse microsomes (in words) [2]: poor
COc1cc2c(c(OC)c1OC)C(c1cc(Cl)ccc1F)OCC(=O)N2C (centres unmarked) [compound 21] | not tolerated | – | –
COc1cc2c(c(OC)c1OC)C(C)(c1cc(Cl)ccc1F)OCC(=O)N2 (centres unmarked) [compound 23] | not tolerated | – | –
